Reference: publication PMC5905335 (Cancer discovery, 2017)
Several values for one entry are separate records, joined by “and”; a condition that tells them apart may be missing. Equal values may be shown once. Read-outs that look alike come from different tables or passages of the source.

How the values were obtained:
[1] = system: BRCA-mutated ovarian cancer; assay: Antitumor activity; type: in vivo, human
In short: (§1)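 Adults with advanced solid tumours received oral test compound 1.0 mg once daily, continuously in 28-day cycles, in the expansion part. Entry required germline BRCA1/2 mutation confirmed by BRACAnalysis or local laboratory (ovarian/peritoneal, breast, prostate, pancreatic), DNA repair deficiency, or SCLC or Ewing sarcoma. Investigators assessed response by RECIST 1.1. ORR had exact 95% CI (Clopper–Pearson); PFS was estimated by Kaplan–Meier.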

pancreatic cancer = assay: Antitumor activity; type: in vivo, human
In short: as §1

[2] = Plasma pharmacokinetics after single and multiple daily dosing; conditions: human, in vivo; for Vd/F: Vz/F; for half-life: t1/2, mean (SD)
[3] = type: in vivo; conditions: Part 1 and Part 2; none considered related to study treatment
PARP1/2 = conditions: cited from earlier work
[4] = system: BRCA mutation–associated breast cancer; assay: Antitumor activity; type: in vivo, human; conditions: 1.0 mg/day, BRCA1/2 mutation
In short: as §1

Ewing sarcoma = assay: Antitumor activity; type: in vivo, human; conditions: 1.0 mg/day, n = 13, CR + PR + SD ≥16 weeks
In short: as §1

[5] = Urinary elimination of parent compound; type: in vivo, human; conditions: daily dosing between 0.025 and 1.1 mg
In short: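 In dose escalation, fasted patients took a single oral dose, with PK sampling over 1 week. They then took the dose once daily for 28 days, followed by a 1-week break for sampling (doses 0.025–1.1 mg/day, 3+3 design). Urine was assayed by validated LC/MS-MS (LLOQ 25.0 pg/mL). Ae0–24, Fe0–24 and ARC0–24 came from noncompartmental analysis.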

PARP–DNA complexes = conditions: in vitro, comparison with other PARP1/2 inhibitors, cited from earlier work
PARP = assay: PBMC PARP activity; type: in vivo, human
small cell lung cancer = assay: Antitumor activity; type: in vivo, human; conditions: 1.0 mg/day
In short: as §1

Cn1ncnc1[C@H]1c2n[nH]c(=O)c3cc(F)cc(c23)N[C@@H]1c1ccc(F)cc1 [talazoparib]
Median PFS ([1]; 1.0 mg/day, ovarian/peritoneal, BRCA1/2 mutation, analysis on 14 patients): 36.4 weeks and 36.4 ^c weeks
ORR ([1]; 1.0 mg/day, ovarian/peritoneal, BRCA1/2 mutation, n = 12): 41.7%
CBR ([1]; 1.0 mg/day, ovarian/peritoneal, BRCA1/2 mutation, n = 12, CR + PR + SD ≥24 weeks): 66.7%
CBR lasting at least 24 weeks ([1]; any dose level, BRCA-mutated ovarian cancer with measurable disease, n = 25): 76%
ORR (pancreatic cancer; 1.0 mg/day, pancreatic, n = 10): 20.0%
CBR (pancreatic cancer; 1.0 mg/day, pancreatic, n = 10, CR + PR + SD ≥16 weeks): 30.0%
CBR ≥16 weeks (pancreatic cancer; 13 patients with pancreatic cancer from Part 1 and Part 2): 31%
dose proportionality parameter β for AUC0–24, estimate (95% CI) [2]: 0.95 (0.84–1.05)
dose proportionality parameter β for Cmax, estimate (95% CI) [2]: 1.11 (1.01–1.20)
time to maximum plasma concentration (Cmax) [2]: ≤ 2 h
AUC(0-inf) ([2]; 0.025 mg): 5.33 ng·h/mL
AUC(0-t) ([2]; 0.025 mg, AUC0–24, mean (SD)): 0.952 ng·h/mL
AUC(0-t) ([2]; 0.025 mg, AUC0–t, mean (SD)): 3.6 ng·h/mL
Cmax ([2]; 0.025 mg, mean (SD)): 0.06 ng/mL
Tmax ([2]; 0.025 mg, Tmax, median (min, max)): 7.92 h
Vd/F ([2]; 0.025 mg, mean (SD)): 756 L
half-life ([2]; 0.025 mg): 100 h
AUC(0-inf) ([2]; 0.05 mg): 8.32 ng·h/mL
AUC(0-t) ([2]; 0.05 mg, AUC0–24, mean (SD)): 1.16 ng·h/mL
AUC(0-t) ([2]; 0.05 mg, AUC0–t, mean (SD)): 5.34 ng·h/mL
Cmax ([2]; 0.05 mg, mean (SD)): 0.0797 ng/mL
Vd/F ([2]; 0.05 mg, mean (SD)): 1240 L
half-life ([2]; 0.05 mg): 129 h
AUC(0-inf) ([2]; 0.1 mg): 37.6 ng·h/mL
AUC(0-t) ([2]; 0.1 mg, AUC0–24, mean (SD)): 3.16 ng·h/mL
Cmax ([2]; 0.1 mg, mean (SD)): 0.214 ng/mL
Tmax ([2]; 0.1 mg, Tmax, median (min, max)): 1.02 h
Vd/F ([2]; 0.1 mg, mean (SD)): 839 L
half-life ([2]; 0.1 mg): 229 h
AUC(0-inf) ([2]; 0.2 mg): 92.7 ng·h/mL
Tmax ([2]; 0.2 mg): 1.03 h
AUC(0-t) ([2]; 0.2 mg, AUC0–24, mean (SD)): 9.13 ng·h/mL
AUC(0-t) ([2]; 0.2 mg, AUC0–t, mean (SD)): 39.3 ng·h/mL
Cmax ([2]; 0.2 mg, mean (SD)): 0.788 ng/mL
Vd/F ([2]; 0.2 mg, mean (SD)): 678 L
half-life ([2]; 0.2 mg): 212 h
AUC(0-inf) ([2]; 0.4 mg): 60.1 ng·h/mL
AUC(0-t) ([2]; 0.4 mg, AUC0–24, mean (SD)): 13.5 ng·h/mL
AUC(0-t) ([2]; 0.4 mg, AUC0–t, mean (SD)): 43.7 ng·h/mL
Cmax ([2]; 0.4 mg, mean (SD)): 1.83 ng/mL
Tmax ([2]; 0.4 mg, Tmax, median (min, max)): 2.03 h
Vd/F ([2]; 0.4 mg, mean (SD)): 1050 L
half-life ([2]; 0.4 mg): 102 h
AUC(0-inf) ([2]; 0.6 mg): 120 ng·h/mL
AUC(0-t) ([2]; 0.6 mg, AUC0–24, mean (SD)): 37.9 ng·h/mL
AUC(0-t) ([2]; 0.6 mg, AUC0–t, mean (SD)): 97.9 ng·h/mL
Cmax ([2]; 0.6 mg, mean (SD)): 4.1 ng/mL
Tmax ([2]; 0.6 mg, Tmax, median (min, max)): 0.835 h
Vd/F ([2]; 0.6 mg, mean (SD)): 441 L
half-life ([2]; 0.6 mg): 58.6 h
AUC(0-inf) ([2]; 0.9 mg): 188 ng·h/mL
AUC(0-t) ([2]; 0.9 mg, AUC0–24, mean (SD)): 58.2 ng·h/mL
AUC(0-t) ([2]; 0.9 mg, AUC0–t, mean (SD)): 160 ng·h/mL
Cmax ([2]; 0.9 mg, mean (SD)): 6.1 ng/mL
Tmax ([2]; 0.9 mg, Tmax, median (min, max)): 2 h
Vd/F ([2]; 0.9 mg, mean (SD)): 468 L
half-life ([2]; 0.9 mg): 60.4 h
AUC(0-inf) ([2]; 1 mg): 200 ng·h/mL
AUC(0-t) ([2]; 1 mg, AUC0–24, mean (SD)): 85.1 ng·h/mL
AUC(0-t) ([2]; 1 mg, AUC0–t, mean (SD)): 182 ng·h/mL
Cmax ([2]; 1 mg, mean (SD)): 10.6 ng/mL
Tmax ([2]; 1 mg, Tmax, median (min, max)): 1.03 h
Vd/F ([2]; 1 mg, mean (SD)): 415 L
half-life ([2]; 1 mg): 52.9 h
AUC(0-inf) ([2]; 1.1 mg): 235 ng·h/mL
AUC(0-t) ([2]; 1.1 mg, AUC0–24, mean (SD)): 91.6 ng·h/mL
AUC(0-t) ([2]; 1.1 mg, AUC0–t, mean (SD)): 201 ng·h/mL
Cmax ([2]; 1.1 mg, mean (SD)): 13.2 ng/mL
Tmax ([2]; 1.1 mg, Tmax, median (min, max)): 1 h
Vd/F ([2]; 1.1 mg, mean (SD)): 549 L
half-life ([2]; 1.1 mg): 71 h
deaths associated with an AE during the study [3]: eight
catalytic activity compared with olaparib and rucaparib (PARP1/2): equivalent catalytic activity to olaparib and rucaparib
Median PFS ([4]; n = 14): 34.6 weeks
ORR ([4]; n = 14): 50.0%
CBR ([4]; n = 14, CR + PR + SD ≥24 weeks): 85.7%
CBR (Ewing sarcoma): 23.1%
urinary elimination kinetics of the parent compound [5]: linear urinary elimination kinetics
trapping PARP–DNA complexes at sites of single-strand DNA breaks (PARP–DNA complexes): most potent PARP1/2 inhibitor in vitro
trapping PARP–DNA complexes at sites of single-strand DNA breaks (PARP–DNA complexes; listed as Talazoparib): superior in trapping PARP–DNA
PARP activity, mean (SD) (PARP; multiple dosing 0.025 mg/day, n = 3): 172 (206) % baseline
PARP activity, mean (SD) (PARP; multiple dosing 0.05 mg/day, n = 3): 141 (52.5) % baseline
PARP activity, mean (SD) (PARP; multiple dosing 0.1 mg/day, n = 3): 102 (98.0) % baseline
PARP activity, mean (SD) (PARP; multiple dosing 0.2 mg/day, n = 3): 14.7 (5.04) % baseline
PARP activity, mean (SD) (PARP; multiple dosing 0.4 mg/day, n = 3): 111 (96.5) % baseline
PARP activity, mean (SD) (PARP; multiple dosing 0.6 mg/day, n = 4): 24.7 (8.19) % baseline
PARP activity, mean (SD) (PARP; multiple dosing 0.9 mg/day, n = 4): 34.7 (27.4) % baseline
PARP activity, mean (SD) (PARP; multiple dosing 1.1 mg/day, n = 2): 16.3 (5.63) % baseline
Median PFS (small cell lung cancer; SCLC, n = 23): 11.1 weeks
ORR (small cell lung cancer; SCLC, n = 23): 8.7%
CBR (small cell lung cancer; SCLC, n = 23, CR + PR + SD ≥16 weeks): 26.1%
duration of response (small cell lung cancer; the two SCLC patients with PR): 12.0 weeks
